Results as given in ChEMBL document CHEMBL3351839, “Design, synthesis, in silico molecular docking and biological evaluation of novel oxadiazole based thiazolidine-2,4-diones bis-heterocycles as PPAR-γ agonists” (Eur J Med Chem, 2014).
pIC50: −log10 of the molar value. Active and inactive are the calls of the source. The rule behind the calls is not given here.

How the values were obtained:
[1] = tested on: Rattus norvegicus; assay: Antidiabetic activity in streptozotocin induced diabetic Albino Wistar rat model assessed as blood glucose level dosed orally at equimolar dose of Pioglitazone by glucose oxidase method; type: functional
Method in brief: (§1)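 STZ 60 mg/kg i.p. (freshly made in 0.1 M citrate buffer pH 4.5) to overnight-fasted rats, 5% glucose to drink overnight; diabetic if blood glucose >250 mg/dL on day 3. […] Mean ± SEM, n=5; one-way ANOVA with Dunnett's t test.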

[2] = tested on: Rattus norvegicus; assay: Antidiabetic activity in streptozotocin induced diabetic Albino Wistar rat model assessed as reduction in blood glucose level measured 90 mins after insulin dosing by insulin tolerance test; type: functional, organism-based
Method in brief: (§2)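 STZ-diabetic rats (60 mg/kg i.p.; glucose >250 mg/dL on day 3) given compound orally as 0.25% CMC suspension, then oral glucose tolerance and insulin tolerance tests, blood glucose followed over time. Groups: normal control, normal + compound, diabetic control, treated diabetic. Mean ± SEM of five observations; one-way ANOVA, Dunnett's t test.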

[3] = species: Rattus norvegicus; assay: Hepatoprotective effect in streptozotocin induced diabetic Albino Wistar rat model assessed as reduction in serum ALP level; type: functional, organism-based
Method in brief: (§3)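 Serum from STZ-diabetic rats (60 mg/kg i.p.) after oral treatment in 0.25% CMC. AST and ALT measured by the Reitman–Frankel method; ALP by the Walter–Schult method with p-nitrophenyl phosphate substrate.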

[4] = target: Voltage-gated inwardly rectifying potassium channel KCNH2 (Homo sapiens, UniProt Q12809); assay: Inhibition of human ERG
Voltage-gated inwardly rectifying potassium channel KCNH2, sequence (Q12809 whole entry): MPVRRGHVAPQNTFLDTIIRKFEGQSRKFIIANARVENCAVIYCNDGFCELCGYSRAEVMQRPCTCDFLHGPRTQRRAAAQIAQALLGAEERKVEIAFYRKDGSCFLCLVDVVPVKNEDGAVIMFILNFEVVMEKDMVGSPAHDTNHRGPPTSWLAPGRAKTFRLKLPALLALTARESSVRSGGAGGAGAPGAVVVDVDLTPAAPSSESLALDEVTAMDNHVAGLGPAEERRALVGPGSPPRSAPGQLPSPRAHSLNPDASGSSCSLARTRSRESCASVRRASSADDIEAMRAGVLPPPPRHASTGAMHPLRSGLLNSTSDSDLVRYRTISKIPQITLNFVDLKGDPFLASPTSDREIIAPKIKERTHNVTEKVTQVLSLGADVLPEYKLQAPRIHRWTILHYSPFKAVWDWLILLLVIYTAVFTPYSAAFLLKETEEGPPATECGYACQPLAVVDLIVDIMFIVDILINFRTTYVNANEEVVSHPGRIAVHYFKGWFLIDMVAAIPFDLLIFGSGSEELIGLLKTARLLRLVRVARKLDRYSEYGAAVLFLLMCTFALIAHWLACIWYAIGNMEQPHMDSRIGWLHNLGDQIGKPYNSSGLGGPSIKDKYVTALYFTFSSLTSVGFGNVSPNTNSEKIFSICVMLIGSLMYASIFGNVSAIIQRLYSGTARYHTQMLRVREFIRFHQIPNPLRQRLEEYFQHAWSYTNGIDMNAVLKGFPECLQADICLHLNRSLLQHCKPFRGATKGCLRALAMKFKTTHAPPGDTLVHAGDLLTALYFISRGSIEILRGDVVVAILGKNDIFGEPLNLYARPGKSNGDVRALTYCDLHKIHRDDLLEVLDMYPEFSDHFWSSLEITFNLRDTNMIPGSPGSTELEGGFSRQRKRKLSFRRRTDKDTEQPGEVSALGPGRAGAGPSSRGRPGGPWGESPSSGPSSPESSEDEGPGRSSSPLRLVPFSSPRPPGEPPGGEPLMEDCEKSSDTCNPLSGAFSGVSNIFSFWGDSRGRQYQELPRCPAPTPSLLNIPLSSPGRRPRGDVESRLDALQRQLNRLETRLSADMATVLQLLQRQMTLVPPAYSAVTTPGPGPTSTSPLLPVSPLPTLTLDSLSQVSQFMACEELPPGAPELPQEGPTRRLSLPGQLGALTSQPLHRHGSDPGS

[5] = species: Rattus norvegicus; assay: Toxicity in streptozotocin induced diabetic Albino Wistar rat model assessed as induction of portal triad inflammation measured 5 hrs post dose by haematoxylin and eosin staining based microscopy; type: organism-based; settings: in vivo
[6] = species: Rattus norvegicus; assay: Toxicity in streptozotocin induced diabetic Albino Wistar rat model assessed as induction of centrizonal triad inflammation measured 5 hrs post dose by haematoxylin and eosin staining based microscopy; type: organism-based; settings: in vivo
[7] = species: Rattus norvegicus; assay: Hepatoprotective effect in streptozotocin induced diabetic Albino Wistar rat model assessed as reduction in serum AST level; type: functional, organism-based; method in brief: as §3
[8] = species: Rattus norvegicus; assay: Toxicity in streptozotocin induced diabetic Albino Wistar rat model assessed as induction of sinusoidal space dilation measured 5 hrs post dose by haematoxylin and eosin staining based microscopy; type: organism-based; settings: in vivo
[9] = tested on: 3T3-L1; assay: Increase in PPARgamma gene expression in mouse 3T3L1 cells at 10 uM incubated for 24 hrs by real-time PCR method relative to untreated control; type: functional
Method in brief: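 3T3-L1 cells in DMEM with 10% calf serum, seeded 24 h ahead in 24-well plates, exposed to 10 µM compound 24 h at 37 °C, 5% CO2; DMSO vehicle as negative control. RNA extracted, reverse transcribed, qPCR in triplicate, repeated twice; relative PPAR-γ transcript by Ct method normalised to β-actin.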

[10] = species: Rattus norvegicus; assay: Antidiabetic activity in streptozotocin induced diabetic Albino Wistar rat model assessed as reduction in blood glucose level by oral glucose tolerance test; type: functional, organism-based; method in brief: as §2
[11] = species: Rattus norvegicus; assay: Hepatoprotective effect in streptozotocin induced diabetic Albino Wistar rat model assessed as reduction in serum ALT level; type: functional, organism-based; method in brief: as §3
[12] = tested on: Rattus norvegicus; assay: Toxicity in normal Albino Wistar rat assessed as increase in body weight dosed for 15 days; type: organism-based; settings: in vivo, 360 h
Method in brief: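 Normal and STZ-diabetic Wistar rats (STZ 60 mg/kg i.p.) dosed orally daily for 15 days in 0.25% CMC suspension; body weight compared with normal and diabetic controls. Mean ± SEM, n=5; one-way ANOVA with Dunnett's t test.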

[13] = tested on: Rattus norvegicus; assay: Antidiabetic activity in streptozotocin induced diabetic Albino Wistar rat model assessed as blood glucose level at 36 mg/kg, po by glucose oxidase method; type: functional; method in brief: as §1

Structure (SMILES)	Activity [1] [mg/dL]	Activity [2]	Activity [3]	pIC50 [4]	Activity [5]	Activity [6]	Activity [7]	Activity [8]	fold change (FC) [9]	Activity [10]	Activity [11]	Activity [12]	Activity [13] [mg/dL]
O=C1NC(=O)/C(=C\c2ccccc2OCc2nnc(COc3ccc(Cl)cc3Cl)o2)S1	134	Active	Active	4.54	Non-toxic	Non-toxic	Active	Non-toxic	2	Active	Active	Non-toxic	–
COc1cc(/C=C2/SC(=O)NC2=O)ccc1OCc1nnc(-c2ccccc2)o1	139.7	–	Active	–	Non-toxic	Non-toxic	Active	Non-toxic	–	–	Active	–	–
O=C1NC(=O)/C(=C\c2ccccc2OCc2nnc(-c3ccccc3)o2)S1	139.6	–	Active	–	Non-toxic	Non-toxic	Active	Non-toxic	2.1	–	Active	–	–
COc1cc(/C=C2/SC(=O)NC2=O)ccc1OCc1nnc(-c2ccc(Br)cc2)o1	135.2	–	Active	–	Non-toxic	Non-toxic	Active	Non-toxic	–	–	Active	–	–
CCc1ccc(CCOc2ccc(CC3SC(=O)NC3=O)cc2)nc1 (stereo not drawn) [PIOGLITAZONE]	–	–	Active	–	Non-toxic	Toxic	Active	Toxic	–	–	Active	–	132
CN(CCOc1ccc(CC2SC(=O)NC2=O)cc1)c1ccccn1 (stereo not drawn) [ROSIGLITAZONE]	–	–	–	–	–	–	–	–	1	–	–	–	144.2
